Assay: Toxicity liver stage against HepG2, at 10uM
Format: cell-based
Set-up: test concentration 10 uM, cell line HepG2-A16-CD81EGFP
Conditions: human, HepG2-A16-CD81EGFP cells; read-out: INHIBITION
In short: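 Uninfected HepG2-A16-CD81EGFP cells, 3 × 10^3 per well, 1536-well, plated on prespotted compound at 10 μM final, parasite-free screening media added to match infected plates; puromycin 10 μM positive, DMSO 0.5% negative; run in parallel with 48 h PbLuc assay at 37 °C, 5% CO2; viability by CellTiter-Glo luminescence, normalized to controls.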

**Q.** With `CN1CCN(c2cc(NC(=O)Cn3ccc4ccccc43)ncn2)CC1` as the compound, how does the cytotoxicity at 10 µM read?
**A.** -0.973%

**Q.** For `O=C(COc1ccc(Cl)cc1Cl)N1CCCSCC1CN1CCOCC1` (centres undefined), which cytotoxicity at 10 µM is on record?
**A.** 4.09%

**Q.** Which cytotoxicity at 10 µM does the source give for `CCS(=O)(=O)N1C[C@H]2CN(c3cnn(C)c3)C(=O)[C@H]2C1` here?
**A.** -1.19%

**Q.** Which cytotoxicity at 10 µM does the source give for `CN(C)C(=O)N[C@@H]1CN(S(C)(=O)=O)[C@@H]2CCCO[C@@H]21` here?
**A.** 2.62%

**Q.** For `Cc1nnc([C@@H]2CC[C@@H]3[C@@H](CCN3C3CCOCC3)O2)o1`, which cytotoxicity at 10 µM is on record?
**A.** 8.58%

**Q.** For `Cc1ncnc2c1CCN(C(=O)c1ccnnc1)CC2`, which cytotoxicity at 10 µM is on record?
**A.** 9.9%

**Q.** For `CCOCC1CCN(C(=O)Nc2ccc(-c3csnn3)cc2)C1` (centres undefined), which cytotoxicity at 10 µM is on record?
**A.** 13.7%

**Q.** Which cytotoxicity at 10 µM does the source give for `N#Cc1ccc(CNCCS(=O)(=O)N2CCc3ccccc32)cc1` here?
**A.** -4.11%

**Q.** Which cytotoxicity at 10 µM does the source give for `Cc1ncsc1C(=O)NCCNc1cnccn1` here?
**A.** 0.00742%

**Q.** With `Cc1noc(C)c1CN(Cc1ccccc1)C(C)C` as the compound, how does the cytotoxicity at 10 µM read?
**A.** -9.74%

**Q.** For `CC(c1cccnc1)N1CCN(CCO)CC1` (centres undefined), which cytotoxicity at 10 µM is on record?
**A.** -3.21%

**Q.** For `CC(C)(C#N)C(=O)Nc1nccn1Cc1ccc(Br)cc1`, which cytotoxicity at 10 µM is on record?
**A.** -47.5%

**Q.** Which cytotoxicity at 10 µM does the source give for `CC1CN(C)CCN1C(=O)NCCCn1ccnc1` (centres undefined) here?
**A.** -45.5%

**Q.** For `CNC(=O)COc1ccc(CNc2c(Cl)cccc2C#N)cc1`, which cytotoxicity at 10 µM is on record?
**A.** -55.9%

**Q.** Which cytotoxicity at 10 µM does the source give for `COc1cccc(S(=O)(=O)CCN2CCC3(CC2)OCCO3)c1` here?
**A.** 4.62%

**Q.** Which cytotoxicity at 10 µM does the source give for `CCN1CCCN(C(=O)c2cnc(OC(C)C)c(Cl)c2)CC1` here?
**A.** -14.4%

**Q.** For `CCOCC1c2c(ncn2C)CCN1C(=O)c1cscn1` (centres undefined), which cytotoxicity at 10 µM is on record?
**A.** -98.2%

**Q.** Which cytotoxicity at 10 µM does the source give for `OCCN1CCC(F)(F)C2(CCN(c3cccnc3)C2)C1` (centres undefined) here?
**A.** -94.7%

**Q.** Which cytotoxicity at 10 µM does the source give for `NC(=O)N1C[C@H](NC(=O)c2cscn2)[C@@H]2OCCC[C@@H]21` here?
**A.** -99%

**Q.** For `O=S(=O)(c1ccccc1)N1CCC2(CCCN2Cc2ccccc2Cl)C1` (centres undefined), which cytotoxicity at 10 µM is on record?
**A.** -74.5%

**Q.** For `COCC1CN(Cc2ccccn2)Cc2nn(C)cc21` (centres undefined), which cytotoxicity at 10 µM is on record?
**A.** -87.5%

**Q.** With `CN1[C@@H](c2ccccc2)[C@@H](C(=O)NCc2ccccn2)C[C@@]1(C)C(=O)O` as the compound, how does the cytotoxicity at 10 µM read?
**A.** -3.8%

**Q.** With `CCc1c(C(=O)N2CCN(C)[C@@H]3CS(=O)(=O)C[C@@H]32)[nH]c2ccccc12` as the compound, how does the cytotoxicity at 10 µM read?
**A.** -6.08%

**Q.** Which cytotoxicity at 10 µM does the source give for `CCC(C)Oc1ccc(CNCCNS(C)(=O)=O)cc1Cl` (centres undefined) here?
**A.** -6.78%

**Q.** With `CN(C)c1nc2c(c(N3CCC(O)CC3)n1)CN(CC1CCOC1)CC2` (centres undefined) as the compound, how does the cytotoxicity at 10 µM read?
**A.** -0.473%

**Q.** For `O=C(c1ccc2occc2c1)N1CCC(C(=O)O)(n2cccn2)CC1`, which cytotoxicity at 10 µM is on record?
**A.** -0.657%

**Q.** For `Cc1cc(CN2CCCn3nc(CCC(=O)O)cc3C2)ccc1F`, which cytotoxicity at 10 µM is on record?
**A.** 2.28%

**Q.** Which cytotoxicity at 10 µM does the source give for `CCCc1nnc(N2CC[C@@](O)(C3CCOCC3)[C@H](C)C2)s1` here?
**A.** 8.26%

**Q.** For `CN(C)S(=O)(=O)c1csc(C(=O)N2CCC(C(N)=O)CC2)c1`, which cytotoxicity at 10 µM is on record?
**A.** -46.5%

**Q.** Which cytotoxicity at 10 µM does the source give for `Cc1nc2c(c(=O)n1C)CCN(Cc1cc3ccccc3[nH]1)CC2` here?
**A.** -8.42%

**Q.** For `CN(C)C1CCCN(C(=O)c2ccc3sc4c(c3c2)CCNC4=O)CC1` (centres undefined), which cytotoxicity at 10 µM is on record?
**A.** -8.58%

**Q.** For `CCC(C(=O)NCc1csc(-c2ncccn2)n1)n1cccn1` (centres undefined), which cytotoxicity at 10 µM is on record?
**A.** -5.79%

**Q.** Which cytotoxicity at 10 µM does the source give for `O=C1CC2(CCN(CCO)CC2)CN1Cc1cc(F)cc(F)c1` here?
**A.** -15.7%

**Q.** Which cytotoxicity at 10 µM does the source give for `Cn1cccc1CCC(=O)N1CCC2(CC1)c1ccccc1CC2O` (centres undefined) here?
**A.** -8.57%

**Q.** With `COCCN1CCN(C(=O)NC2CC2)Cc2ccc(C)nc21` as the compound, how does the cytotoxicity at 10 µM read?
**A.** 3.51%

**Q.** With `O=C(c1ccc2[nH]ccc2c1)N1CC[C@@H]2CN(CC3CC3)CCO[C@@H]2C1` as the compound, how does the cytotoxicity at 10 µM read?
**A.** -108%

**Q.** For `Cc1ccc(N2CC3(COCCN(Cc4ccccn4)C3)OCC2=O)s1` (centres undefined), which cytotoxicity at 10 µM is on record?
**A.** -3.49%

**Q.** With `c1cncc(COC2COC3(CCN(c4cnccn4)CC3)C2)c1` (centres undefined) as the compound, how does the cytotoxicity at 10 µM read?
**A.** 1.89%

**Q.** Which cytotoxicity at 10 µM does the source give for `CC(C)Oc1ncnc2c1CCN(Cc1ccc(F)cc1)CC2` here?
**A.** 5.68%

**Q.** With `Cc1cc(CNCC2Cn3nnc(C)c3CO2)oc1C` (centres undefined) as the compound, how does the cytotoxicity at 10 µM read?
**A.** 6.65%

**Q.** For `CS(=O)(=O)N1CCCCC12CCCN(Cc1nccs1)C2` (centres undefined), which cytotoxicity at 10 µM is on record?
**A.** 9.94%

**Q.** For `CC(C)CCN1Cc2c(C(=O)N3CCCC3)nn(C)c2C1`, which cytotoxicity at 10 µM is on record?
**A.** -0.173%

**Q.** With `CC(C)Nc1nc2c(c(NC3CC3)n1)CCN(Cc1nccn1C)CC2` as the compound, how does the cytotoxicity at 10 µM read?
**A.** 0.325%

**Q.** Which cytotoxicity at 10 µM does the source give for `Fc1cnc(N2CCC3(CC2)CN(Cc2cccs2)CCO3)nc1` here?
**A.** 12.4%
